Laboratory results reported in ChEMBL document CHEMBL1800014, “Novel lipophilic acetohydroxamic acid derivatives based on conformationally constrained spiro carbocyclic 2,6-diketopiperazine scaffolds with potent trypanocidal activity” (J Med Chem, 2011).
Active and inactive are the calls of the source. The calls are words filed in the database; no cut-off is given here.

How the values were obtained:
[1] = test system: Trypanosoma brucei; experiment: Antitrypanosomal activity against Trypanosoma brucei 427 bloodstream forms assessed as inhibition of parasite growth incubated for 48 hrs by hemocytometry; type: functional, organism-based
[2] = test system: L6; experiment: Cytotoxicity against rat L6 cells after 6 days using alamar blue staining based fluorescence assay; type: cell-based; details: L6, 144 h
How it was run: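 Rat skeletal muscle L6 cells seeded at 1 × 10⁴ ml⁻¹ in medium containing graded compound concentrations and held 6 days at 37 °C. Alamar Blue then added, with fluorescence read after a further 8 h.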

[3] = Selectivity index, ratio of IC50 for rat L6 cells to IC50 for Trypanosoma brucei bloodstream forms; type: toxicity, cell-based; details: read-out: Ratio IC50
[4] = test system: Trypanosoma cruzi; experiment: Antitrypanosomal activity against Trypanosoma cruzi CL Brener clone epimastigotes assessed as inhibition of parasite growth incubated for 5 days by hemocytometry; details: 120 h
[5] = test system: Trypanosoma brucei; experiment: Antitrypanosomal activity against Trypanosoma brucei bloodstream forms assessed as inhibition parasite growth at 5 ug/ml; type: functional
[6] = test system: Trypanosoma brucei; experiment: Antitrypanosomal activity against Trypanosoma brucei relative to rimantadine; type: functional
[7] = test system: Trypanosoma brucei; experiment: Antitrypanosomal activity against Trypanosoma brucei relative to amantadine; type: functional
[8] = test system: Trypanosoma brucei; experiment: Antitrypanosomal activity against Trypanosoma brucei bloodstream form assessed as inhibition parasite growth

| Structure (SMILES) | IC50 [1] [nM] | IC90 [1] [nM] | IC50 ([1]; Trypanosoma brucei, 427, 48 h) [nM] | IC90 ([1]; Trypanosoma brucei, 427, 48 h) [nM] | further results |
| --- | --- | --- | --- | --- | --- |
| CN1CC(=O)N(CC(=O)NO)C(=O)C12CCCCCCC2 [listing 1 of 2 here] | 162 | 327 | – | – | – |
| C[C@@H]1NC2(CCCCCCC2)C(=O)N(CC(=O)NO)C1=O [listing 1 of 2 here] | 134 | 259 | – | – | – |
| O=C(CN1C(=O)CNC2(C1=O)C1CC3CC(C1)CC2C3)NO (stereo unspecified) [listing 1 of 2 here] | – | – | 90 | 155 | IC50 [2]: > 325 µM; selectivity ratio [3]: > 3600; IC50 [4]: 5.51 µM; IC90 [4]: 11.1 µM |
| CN1CC(=O)N(CC(=O)NO)C(=O)C12C1CC3CC(C1)CC2C3 (stereo unspecified) [listing 1 of 2 here] | – | – | 193 | 328 | IC50 [2]: 40.4 µM; selectivity ratio [3]: 210; IC50 [4]: 3.62 µM; IC90 [4]: 5.99 µM |
| CN1CC(=O)NC(=O)C12C1CC3CC(C1)CC2C3 (stereo unspecified) | – | – | – | – | inhibition of growth at 5 µg/mL ([5]; read-out: GI): 40% |
| O=C(CN1C(=O)CNC2(CCCCCCC2)C1=O)NO [listing 1 of 2 here] | – | – | 300 | 635 | – |
| CN1CC(=O)N(CC(=O)NO)C(=O)C12CCCCCC2 [listing 1 of 2 here] | 311 | 717 | – | – | – |
| O=C(CN1C(=O)C(Cc2ccccc2)NC2(C1=O)C1CC3CC(C1)CC2C3)NO (racemic; form 2) | 18 | 24 | – | – | – |
| O=C1ON=C2C3CC4CC(C3)CC12C4 | – | – | – | – | Ratio IC50 [6]: 3; Ratio IC50 [7]: 45 |
| O=C(CN1C(=O)[C@@H](Cc2ccccc2)NC2(C1=O)C1CC3CC(C1)CC2C3)NO (stereo partly specified) [listing 1 of 2 here] | – | – | 9.1 | – | IC50 [2]: 11.6 µM; selectivity ratio [3]: 1300; IC50 [8]: 106 nM |
| O=C(CN1C(=O)C(Cc2ccccc2)NC2(C1=O)C1CC3CC(C1)CC2C3)NO (racemic; form 1) | – | – | 17 | 26 | IC50 [2]: 23.7 µM; selectivity ratio [3]: 1400; IC50 [8]: 285 nM |
| O=C(CN1C(=O)CNC2(CCCCCC2)C1=O)NO [listing 1 of 2 here] | 1150 | 1710 | – | – | – |
| CN1CC(=O)N(CC(=O)NO)C(=O)C12CCCCCCC2 [listing 2 of 2 here] | – | – | 158 | 300 | – |
| O=C1CNC2(C(=O)N1)C1CC3CC(C1)CC2C3 (stereo unspecified) | – | – | – | – | growth inhibition (GI) [5]: inactive |
| O=C(CN1C(=O)[C@@H](Cc2ccccc2)NC2(C1=O)C1CC3CC(C1)CC2C3)NO (stereo partly specified) [listing 2 of 2 here] | – | 14 | – | – | – |
| O=C(CN1C(=O)[C@H](Cc2ccccc2)NC2(CCCCCCC2)C1=O)NO [listing 1 of 2 here] | 25 | 35 | – | – | – |
| O=C(CN1C(=O)CNC2(C1=O)C1CC3CC(C1)CC2C3)NO (stereo unspecified) [listing 2 of 2 here] | 79 | 148 | – | – | – |
| O=C(CN1C(=O)[C@H](Cc2ccccc2)NC2(CCCCCCC2)C1=O)NO [listing 2 of 2 here] | – | – | 29 | 39 | IC50 [2]: 93.8 µM; selectivity ratio [3]: 3200 |
| O=C(CN1C(=O)CNC2(CCCCCC2)C1=O)NO [listing 2 of 2 here] | – | – | 1870 | 2530 | – |
| C[C@@H]1NC2(C(=O)N(CC(=O)NO)C1=O)C1CC3CC(C1)CC2C3 (stereo partly specified) [listing 1 of 2 here] | 405 | 909 | – | – | – |
| O=C(CN1C(=O)CNC2(CCCCCCC2)C1=O)NO [listing 2 of 2 here] | 266 | 495 | – | – | – |
| O=C(CN1C(=O)[C@H](Cc2ccccc2)NC2(C1=O)C1CC3CC(C1)CC2C3)NO (stereo partly specified) [listing 1 of 2 here] | 6.8 | 11.5 | – | – | IC50 [2]: 10.4 µM; selectivity ratio [3]: 1500; IC50 [8]: 332 nM; IC50 [4]: 0.21 µM; IC90 [4]: 0.36 µM |
| C[C@@H]1NC2(CCCCCCC2)C(=O)N(CC(=O)NO)C1=O [listing 2 of 2 here] | – | – | 125 | 270 | – |
| CN1CC(=O)N(CC(=O)NO)C(=O)C12C1CC3CC(C1)CC2C3 (stereo unspecified) [listing 2 of 2 here] | 340 | 622 | – | – | – |
| C[C@@H]1NC2(C(=O)N(CC(=O)NO)C1=O)C1CC3CC(C1)CC2C3 (stereo partly specified) [listing 2 of 2 here] | 134 | 276 | – | – | – |
| O=C(CN1C(=O)[C@H](Cc2ccccc2)NC2(C1=O)C1CC3CC(C1)CC2C3)NO (stereo partly specified) [listing 2 of 2 here] | 42 | 80 | – | – | – |
| CN1CC(=O)N(CC(=O)NO)C(=O)C12CCCCCC2 [listing 2 of 2 here] | – | – | 285 | 673 | – |
